Published values collected from several papers.
Each line is one published result; the experiments were not run side by side. Converted amounts (≈) assume the structure as drawn.

SMILES | organism | test | test system | conditions | endpoint | value
COC(=O)c1cc(-c2cccc(NC(=O)Nc3ccc(C)c(Cl)c3)c2)on1 | Mycobacteroides chelonae | microbial growth, broth dilution | ATCC35752 | 48 h | MIC | > 64 µg/mL
O=C(N/N=C/c1ccc(O)c(O)c1)c1cc2ccccc2cc1O | Murine coronavirus | viral replication |  |  | IC50 | 6 µM
c1ccc2c(c1)CCc1ccccc1C2OCCN1CCNCC1 | Trypanosoma brucei | parasite growth |  |  | EC50 | 9.32 µM
Cl.O[C@]12C=C(c3nccc4c3[nH]c3ccccc34)[C@@H]3CCN(CCCC/C=C\CC1)C[C@@]31C[C@@H]3/C=C\CCCCN3[C@H]12 | Mycobacterium intracellulare | microbial growth, resazurin | ATCC23068 |  | IC50 | 0.12 µg/mL
O=c1c2ccccc2nc(/C=C/c2ccccc2F)n1-c1cccc(O)c1 | Enterococcus faecium | microbial growth, broth dilution | NCTC7171 |  | MIC | 32 µg/mL (≈ 89.3 µM)
O=c1cccc(C2CCCCC2)n1O | Candida albicans | microbial growth | ATCC90028 |  | MIC80 | 1.9 µM (≈ 0.367 µg/mL)
O=c1c2ccccc2nc(/C=C/c2ccc(F)cc2)n1-c1cccc([N+](=O)[O-])c1 | Enterococcus faecium | microbial growth, broth dilution | NCTC7171 |  | MIC | > 128 µg/mL
COC(=O)c1cc(-c2cccc(NC(=S)Nc3ccc(F)cc3F)c2)on1 | Mycobacteroides chelonae | microbial growth, broth dilution | ATCC35752 | 48 h | MIC | 16 µg/mL (≈ 41.1 µM)
O=C(Nc1cccc(Cl)c1)Nc1ncc(CCNc2ncnc3ccsc23)s1 | Plasmodium berghei | parasite growth, luciferase | human | liver stage | IC50 | 4.2 µM
COC(=O)c1cc(-c2cccc(NC(=O)Nc3cccc(Br)c3)c2)on1 | Mycobacteroides chelonae | microbial growth, broth dilution | ATCC35752 | 48 h | MIC | > 64 µg/mL
O=C(O)CSc1ncnc2cc(-c3cc4ccccc4s3)sc12 | Murine coronavirus | viral replication |  | 1 µM, 10 h | inhibition | -36%
COC(=O)c1cc(-c2cccc(NC(=O)Nc3ccccc3OC)c2)on1 | Mycobacteroides chelonae | microbial growth, broth dilution | ATCC35752 | 48 h | MIC | > 64 µg/mL
O=c1c2ccccc2nc(/C=C/c2ccccc2)n1-c1cccc(O)c1 | Enterococcus faecium | microbial growth, broth dilution | NCTC7171 |  | MIC | 32 µg/mL (≈ 94 µM)
COc1ccc(Cc2cc(C)cc(=O)n2O)cc1 | Candida albicans | microbial growth | ATCC90028 |  | MIC80 | 2.3 µM (≈ 0.564 µg/mL)
N#Cc1ccc(/C=C/c2nc3ccccc3c(=O)n2-c2cc[nH]n2)cc1 | Enterococcus faecium | microbial growth, broth dilution | NCTC7171 |  | MIC | > 128 µg/mL
COC(=O)c1cc(-c2cccc(NC(=O)Nc3ccc(F)c(F)c3)c2)on1 | Mycobacteroides chelonae | microbial growth, broth dilution | ATCC35752 | 48 h | MIC | > 64 µg/mL
O=c1c2ccccc2nc(/C=C/c2cccc(F)c2)n1-c1cccc(O)c1 | Enterococcus faecium | microbial growth, broth dilution | NCTC7171 |  | MIC | 32 µg/mL (≈ 89.3 µM)
Cc1cc(C2CCCCC2)n(O)c(=O)c1 | Candida albicans | microbial growth | ATCC90028 |  | MIC80 | 1.9 µM (≈ 0.394 µg/mL)
COC(=O)c1cc(-c2cccc(NC(=S)Nc3ccccc3)c2)on1 | Mycobacteroides chelonae | microbial growth, broth dilution | ATCC35752 | 48 h | MIC | > 64 µg/mL
Cc1ccc(-c2nc3ccccc3c(=O)n2-c2cccc(O)c2)cc1 | Enterococcus faecium | microbial growth, broth dilution | NCTC7171 |  | MIC | > 128 µg/mL
